IC50, inhibition and Drug uptake data for 20 compounds are collected here from ChEMBL document CHEMBL1681674, “Synthesis of 3-phenylpyrazolopyrimidine-1,2,3-triazole conjugates and evaluation of their Src kinase inhibitory and anticancer activities” (Bioorg Med Chem Lett, 2011).

The target in data set [1] is T1, Proto-oncogene tyrosine-protein kinase Src (Homo sapiens, UniProt P12931). The data set can be described thus: Inhibition of GST-fussed c-SRC after 30 mins.
For data set [2], the system named is MDA-MB-361. The experiment in a line: Cytotoxicity against c-SRC expressing human MDA-MB-361 cells assessed as inhibition of cell proliferation at 50 uM after 72 hrs relative to control. The data set is classed as functional. Particulars: MDA-MB-361, 72 h; call rule not given here. In outline: (§1)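 Proliferation of SK-Ov-3, MDA-MB-361 and HT-29 cells was measured after 72 h exposure at 50 μM. Growth is expressed as a percentage of the DMSO vehicle control, set at 100%, with no compound. All experiments were run in triplicate.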

In data set [3] the test system is HT-29. The data set can be described thus: Cellular uptake in c-SRC expressing human HT-29 cells. The data set is classed as ADME, cell-based.
In data set [4] the test system is MDA-MB-361. The experiment in a line: Cellular uptake in c-SRC expressing human MDA-MB-361 cells. The data set is classed as ADME, cell-based.
In data set [5] the test system is SK-OV-3. The data set can be described thus: Cellular uptake in c-SRC expressing human SKOV3 cells. It is filed as ADME, cell-based.
Data set [6] deals with T1, Proto-oncogene tyrosine-protein kinase Src. The experiment in a line: Inhibition of GST-fussed c-SRC up to 250 uM after 30 mins. In outline:
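Src kinase enzyme inhibition was assessed at concentrations up to 250 μM.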

Data set [7] deals with HT-29. The data set can be described thus: Cytotoxicity against c-SRC expressing human HT-29 cells assessed as inhibition of cell proliferation at 50 uM after 72 hrs relative to control. The data set is classed as functional. Conditions: HT-29, 72 h. In outline: as §1
In data set [8] the test system is SK-OV-3. The experiment in a line: Cytotoxicity against c-SRC expressing human SKOV3 cells assessed as inhibition of cell proliferation at 50 uM after 72 hrs relative to control. The data set is classed as functional. Particulars: SK-OV-3, 72 h. In outline:
as §1

T1 sequence (P12931 2-536 limits assumed): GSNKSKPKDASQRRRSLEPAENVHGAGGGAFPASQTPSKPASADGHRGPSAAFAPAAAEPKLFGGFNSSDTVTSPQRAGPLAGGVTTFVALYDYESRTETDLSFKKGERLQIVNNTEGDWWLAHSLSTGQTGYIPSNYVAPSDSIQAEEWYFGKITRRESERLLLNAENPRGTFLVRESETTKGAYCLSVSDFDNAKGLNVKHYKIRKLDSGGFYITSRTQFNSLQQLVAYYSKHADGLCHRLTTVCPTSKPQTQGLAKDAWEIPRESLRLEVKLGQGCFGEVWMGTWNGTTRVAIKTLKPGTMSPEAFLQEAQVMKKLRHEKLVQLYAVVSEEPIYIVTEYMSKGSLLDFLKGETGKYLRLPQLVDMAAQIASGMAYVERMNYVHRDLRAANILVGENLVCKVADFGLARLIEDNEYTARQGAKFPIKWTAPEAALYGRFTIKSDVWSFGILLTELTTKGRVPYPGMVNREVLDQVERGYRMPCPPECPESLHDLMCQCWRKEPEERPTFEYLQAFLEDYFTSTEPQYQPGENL

In the case of `Cc1ccc(C(=O)Cn2cc(Cn3nc(-c4ccccc4)c4c(N)ncnc43)nn2)cc1`, in data set [1], the IC50 was more than 75 µM.

In data set [1], `Nc1ncnc2c1c(-c1ccccc1)nn2Cc1cn(CC(=O)Nc2ccc(Cl)cc2)nn1` displayed an IC50 of more than 75 µM.

In the case of `Nc1ncnc2c1c(-c1ccccc1)nn2CCn1cc(-c2ccc(F)cc2)nn1`, the inhibition at 50 µM in data set [2] stood at 49%. This compound also had an IC50 in data set [1] of 29.6 µM. In data set [1], `CCOC(=O)Cn1cc(Cn2nc(-c3ccccc3)c3c(N)ncnc32)nn1` showed an IC50 of 12.7 µM.

Compound `Nc1ncnc2c1c(-c1ccccc1)nn2Cc1cn(CC(=O)c2cccs2)nn1` displayed an IC50 in data set [1] of more than 75 µM.

Turning to `CCCCCCCCCCc1cn(CCn2nc(-c3ccccc3)c3c(N)ncnc32)nn1`, the IC50 in data set [1] was more than 75 µM. Same read-out and setting: the value for `CCCCc1cn(CCn2nc(-c3ccccc3)c3c(N)ncnc32)nn1` was more than 75 µM. With `CCCCCCc1cn(CCn2nc(-c3ccccc3)c3c(N)ncnc32)nn1`, the Drug uptake entry in data set [3], in data set [4] and in data set [5] was “Active” throughout. The IC50 in data set [1] is 5.6 µM. On to `Nc1ncnc2c1c(-c1ccccc1)nn2Cc1cn(CC(=O)c2ccccc2)nn1`, for which the IC50 in data set [1] was more than 75 µM. For the compound `CCCCCCCc1cn(CCn2nc(-c3ccccc3)c3c(N)ncnc32)nn1`, the IC50 in data set [1] is more than 75 µM. In turn, `Nc1ncnc2c1c(-c1ccccc1)nn2CCn1cc(Cc2ccccc2)nn1` displayed an inhibition in data set [6] of less than 10%. As for `[N-]=[N+]=NCCn1nc(-c2ccccc2)c2c(N)ncnc21`, in data set [1], the midpoint of inhibition, the IC50, lay at 6.2 µM. `Nc1ncnc2c1c(-c1ccccc1)nn2CCn1cc(CCCCl)nn1` came in with an inhibition in data set [6] of less than 10%. For the same compound, in data set [7], the inhibition at 50 µM came out at 57%.

In turn, `COc1ccc(-c2cn(CCn3nc(-c4ccccc4)c4c(N)ncnc43)nn2)cc1` yielded a concentration for half-maximal inhibition (IC50) in data set [1] of 17.4 µM. In addition, the inhibition at 50 µM in data set [7] came to 73%; in data set [8], 58%. In data set [6], `Nc1ncnc2c1c(-c1ccccc1)nn2Cc1cn(CC(=O)CCc2cccc3ccccc23)nn1` showed an inhibition of less than 10%. Also, in data set [8], the inhibition at 50 µM is 48%. Compound `Nc1ncnc2c1c(-c1ccccc1)nn2Cc1cn(CC(=O)CCCO)nn1` had an IC50 in data set [1] of 9.1 µM. Same read-out and setting: the value for `CC(=O)c1ccc(-c2cn(CCn3nc(-c4ccccc4)c4c(N)ncnc43)nn2)cc1` was more than 75 µM; that for `Nc1ncnc2c1c(-c1ccccc1)nn2Cc1cn(CC(=O)c2ccc(Cl)cc2)nn1` was more than 75 µM; that for `Nc1ncnc2c1c(-c1ccccc1)nn2Cc1cn(CC(=O)Nc2ccc(F)cc2)nn1` was 16.4 µM. In the case of `Nc1ncnc2c1c(-c1ccccc1)nn2Cc1cn(CC(=O)Nc2ccccc2)nn1`, in data set [2], the inhibition at 50 µM came out at 51%. Moreover, in data set [1], the half-maximal inhibitory concentration (IC50) was 23.1 µM.
